ChEMBL document CHEMBL1152760, “Synthesis and bioevaluation of omega-N-amino analogs of B13” (Bioorg Med Chem, 2009)
Each block holds one molecule with its values, some of them ahead of it. Calls of active or inactive are those of the source. The rule behind the calls is not given here.

Legend:
MCF7 [1] = assay: Increase in endogenous C16-ceramide level in human MCF7 cells at 10 uM after 2 hrs by LC/MS analysis relative to control; assay type: functional
Outline: (§1)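 MCF7 cells treated with 10μM compound for 2 h. Endogenous ceramide species and sphingosine were measured in a Bligh & Dyer lipid extract and normalized to phospholipid phosphate (pmol/nmol Pi). Results are given as % of control, each dose in duplicate.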

MCF7 [2] = assay: Cytotoxicity against human MCF7 cells after 48 hrs by MTT assay; assay type: functional, cell-based; conditions: for IC50: MCF7, 48 h
Outline: (§2)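 MCF7 cells (RPMI 1640, 10% FBS) seeded at 5 × 10^3 per well and left overnight to attach. Compounds in DMSO (<0.1%) added at 0.78–100 μM for 48 h (or 72 h), then MTT read-out. Viability is Ad/Ac × 100 against untreated controls, with 5 replicates per dose and two independent experiments. IC50 is the concentration giving 50% growth inhibition.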

[3] = target: T1, Acid ceramidase (Homo sapiens) (UniProt Q13510); assay: Inhibition of acid ceramidase in human MCF7 cell lysate at 50 uM by scintillation counting; assay type: cell-free
T1 sequence (whole entry): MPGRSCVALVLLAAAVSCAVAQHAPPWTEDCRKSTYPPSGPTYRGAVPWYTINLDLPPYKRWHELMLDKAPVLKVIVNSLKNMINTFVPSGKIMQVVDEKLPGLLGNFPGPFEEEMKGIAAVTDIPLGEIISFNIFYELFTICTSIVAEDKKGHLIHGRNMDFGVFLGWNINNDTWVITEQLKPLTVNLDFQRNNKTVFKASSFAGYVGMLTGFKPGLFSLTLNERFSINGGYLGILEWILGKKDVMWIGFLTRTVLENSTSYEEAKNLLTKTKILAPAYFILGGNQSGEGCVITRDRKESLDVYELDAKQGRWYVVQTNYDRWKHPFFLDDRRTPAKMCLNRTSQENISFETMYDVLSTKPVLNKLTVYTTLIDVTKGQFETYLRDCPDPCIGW
Outline: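 MCF7 lysate prepared in pH 4.5 acetate buffer (5mM MgCl2, 1mM EDTA, 0.5% Triton X-100) served as the enzyme source. Substrate was [3H]C16-ceramide in Triton/cholate, dried down with compound from ethanol stock. The reaction was run at final pH about 4.2 and 37°C for 1 h, then stopped with Dole's reagent. Released [3H]palmitic acid was counted by scintillation. Duplicates, reported as % control.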

MCF7 [4] = assay: Increase in endogenous total ceramide level in human MCF7 cells at 10 uM after 2 hrs by LC/MS analysis relative to control; assay type: functional; outline: as §1
MCF7 [5] = assay: Decrease in endogenous sphingosine level in human MCF7 cells at 10 uM after 2 hrs by LC/MS analysis relative to control; assay type: functional; parameters: scale not given: the % may be the effect or the level left; outline: as §1
MCF7 [6] = assay: Increase in endogenous C14-ceramide level in human MCF7 cells at 10 uM after 2 hrs by LC/MS analysis relative to control; assay type: functional; outline: as §1
MCF7 [7] = assay: Increase in endogenous C18-ceramide level in human MCF7 cells at 10 uM after 2 hrs by LC/MS analysis relative to control; assay type: functional; outline: as §1
MCF7 [8] = assay: Increase in endogenous C24-ceramide level in human MCF7 cells at 10 uM after 2 hrs by LC/MS analysis relative to control; assay type: functional; outline: as §1
MCF7 [9] = assay: Increase in endogenous C24:1-ceramide level in human MCF7 cells at 10 uM after 2 hrs by LC/MS analysis relative to control; assay type: functional; outline: as §1
MCF7 [10] = assay: Increase in endogenous sphingosine level in human MCF7 cells at 10 uM after 2 hrs by LC/MS analysis relative to control; assay type: functional; outline: as §1
MCF7 [11] = assay: Induction of lysosomal destabilization in human MCF7 cells assessed as reduction in stability at 10 uM after 1 to 5 hrs by FACS; assay type: functional
Outline: (§3)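 MCF7 cells seeded at 5 × 10^5 per well overnight, then moved to fresh 2% FBS medium with compound in DMSO or DMSO alone at 37°C for 1 and 5 h. 200nM LysoTracker Red was added for 30 min, and cells were trypsinized, washed and analysed by FACS (564–606nm, ≥10,000 events). A fall in fluorescence indicates a rise in lysosomal pH. Triplicates, reported as % control.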

[12] = target: T1, Acid ceramidase (Homo sapiens); assay: Inhibition of acid ceramidase in human MCF7 cells at 10 uM after 2 hrs by scintillation counting; assay type: cell-based
Outline: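 MCF7 cells were treated with 10μM compound for 2 h, scraped and lysed in acidic buffer. Acid ceramidase activity in the lysate was assayed with [3H]C16-ceramide at pH about 4.2, 37°C for 1 h, counting released [3H]palmitic acid. Duplicates, reported as % control.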

MCF7 [13] = assay: Induction of apoptosis in human MCF7 cells at 5 uM after 24 hrs; assay type: functional, cell-based; conditions: MCF7, 24 h
MCF7 [14] = assay: Induction of apoptosis in human MCF7 cells assessed as increase in caspase 3/7 activity at 10 uM after 24 hrs; assay type: functional
Outline: (§4)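 MCF7 cells seeded at 5 × 10^3 per well overnight, then given vehicle or compound at the indicated concentrations. After 8 h and 24 h, caspase 3/7 activity was measured with the Apo-ONE homogeneous kit (fluorescence, ex 485/em 520 nm). Data are mean ±SD.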

MCF7 [15] = assay: Cytotoxicity against human MCF7 cells after 72 hrs by MTT assay; assay type: functional, cell-based; conditions: MCF7, 72 h; outline: as §2
MCF7 [16] = assay: Induction of lysosomal destabilization in human MCF7 cells assessed as reduction in stability at 10 uM after 1 hr by FACS; assay type: functional; parameters: scale not given: the % may be the effect or the level left; outline: as §3
MCF7 [17] = assay: Induction of lysosomal destabilization in human MCF7 cells assessed as reduction in stability at 10 uM after 5 hrs by FACS; assay type: functional, cell-based; outline: as §3
MCF7 [18] = assay: Induction of apoptosis in human MCF7 cells assessed as increase in caspase 3/7 activity after 24 hrs; assay type: functional, cell-based; outline: as §4

Structure (SMILES): NCCCCCCCCCCCC(=O)N[C@H](CO)[C@H](O)c1ccc([N+](=O)[O-])cc1
- Activity (MCF7 [1]): 120%
- Activity (MCF7 [2]): Dose-dependent effect
- IC50 (MCF7 [2]): 6.43 µM
- Activity (MCF7 [4]): 98%
- Activity (MCF7 [5]): 50%
- Activity (MCF7 [6]): 200%

Structure (SMILES): O=C(CCCCCCCCCCCn1ccnc1)N[C@H](CO)[C@H](O)c1ccc([N+](=O)[O-])cc1
- Activity (MCF7 [1]): 120%
- Activity (MCF7 [2]): Dose-dependent effect
- IC50 (MCF7 [2]): 14.8 µM
- Activity (MCF7 [4]): 98%
- Activity (MCF7 [5]): 50%
- Activity (MCF7 [6]): 200%

Structure (SMILES): CNCCCCCCCCCCCC(=O)N[C@H](CO)[C@H](O)c1ccc([N+](=O)[O-])cc1
- Activity (MCF7 [1]): 120%
- Activity (MCF7 [2]): Dose-dependent effect
- IC50 (MCF7 [2]): 15.5 µM
- Activity (MCF7 [4]): 98%
- Activity (MCF7 [5]): 50%
- Activity (MCF7 [6]): 200%

Structure (SMILES): CCCCCCCCCCCCCCN[C@H](CO)[C@H](O)c1ccc([N+](=O)[O-])cc1.Cl
- Activity (MCF7 [1]): 200%
- Activity (MCF7 [7]): 160%
- Activity (MCF7 [11]): 90%
- Activity (MCF7 [2]): Dose-dependent effect
- IC50 (MCF7 [2]): 4.29 µM
- IC50 (MCF7 [13]): 5 µM
- inhibition [12]: 35%
- Activity (MCF7 [5]): 30%
- Activity (MCF7 [6]): 220%

The next lines start with results.

- inhibition [3]: 5%
Structure (SMILES): CCCCCCCCNCCCCCC(=O)N[C@H](CO)[C@H](O)c1ccc([N+](=O)[O-])cc1
- Activity (MCF7 [1]): 120%
- Activity (MCF7 [2]): Dose-dependent effect
- IC50 (MCF7 [2]): 12.1 µM
- Activity (MCF7 [4]): 98%
- Activity (MCF7 [5]): 50%
- Activity (MCF7 [6]): 200%

- inhibition [3]: 90%
- Activity [12]: inactive
Structure (SMILES): CCCCCCCCCCCCCC(=O)N[C@H](CO)[C@H](O)c1ccc([N+](=O)[O-])cc1
- Activity (MCF7 [1]): 135%
- Activity (MCF7 [7]): 135%
- Activity (MCF7 [8]): 135%
- Activity (MCF7 [9]): 135%
- Activity (MCF7 [10]): 140%
- Activity (MCF7 [11]): inactive
- Activity (MCF7 [2]): Dose-dependent effect
- IC50 (MCF7 [2]): 19.6 µM
- Activity (MCF7 [6]): 135%

- inhibition [3]: 55%
- inhibition [12]: 65%
Structure (SMILES): CN(C)CCCCCCCCCCCC(=O)N[C@H](CO)[C@H](O)c1ccc([N+](=O)[O-])cc1
- Activity (MCF7 [1]): 143%
- Activity (MCF7 [14]): 175%
- Activity (MCF7 [2]): Dose-dependent effect
- IC50 (MCF7 [2]): 10.2 µM
- IC50 (MCF7 [15]): 7.2 µM
- Activity (MCF7 [16]): 10%
- Activity (MCF7 [17]): inactive
- Activity (MCF7 [18]): Dose-dependent effect
- Activity (MCF7 [5]): 50%
- Activity (MCF7 [6]): 300%

- inhibition [3]: 5%
Structure (SMILES): O=C(CCCCCCCCCCCN1CCOCC1)N[C@H](CO)[C@H](O)c1ccc([N+](=O)[O-])cc1
- Activity (MCF7 [1]): 120%
- Activity (MCF7 [2]): Dose-dependent effect
- IC50 (MCF7 [2]): 49.9 µM
- Activity (MCF7 [4]): 98%
- Activity (MCF7 [5]): 50%
- Activity (MCF7 [6]): 200%
